From ChEMBL document CHEMBL3593166, “Hybrid chemistry. Part 4: Discovery of etravirine-VRX-480773 hybrids as potent HIV-1 non-nucleoside reverse transcriptase inhibitors” (Bioorg Med Chem, 2015)
Activity calls are given as the source filed them. No cut-off for these calls is given here.

system: Human immunodeficiency virus 1; assay: Antiviral activity against HIV1 3B infected in human MT4 cells […] added 3 to 5 hrs post infection and measured 31 hrs post infection by p24 enzyme-linked immunosorbent assay; assay type: functional, organism-based; settings: not given
How it was run: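 MT-4 cells infected with WT HIV-1 at m.o.i. 0.5 and allowed 1 h adsorption, then seeded at 45,000 cells/well at 37 °C. Compound added at set times from 0 to 25 h post-infection. Virus production read by p24 ELISA at 31 h post-infection.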

For `Cc1ccnc2c1NC(=O)c1cccnc1N2C1CC1`, which inhibition is on record?
Its inhibition is “Active”.

system: not listed separately; assay: Selectivity index, ratio of CC50 for human MT4 cells to EC50 for HIV1 3B infected in human MT4 cells; assay type: toxicity, cell-based; settings: HIV1 3B infected MT4 cells, read-out: Ratio CC50/EC50
How it was run: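 SI calculated as CC50 in uninfected MT-4 cells divided by EC50 against WT HIV-1 IIIB. Both come from the 4-day MTT assays at 37 °C; infection was at MOI 0.02 with cells at 1 × 10^5 cells/mL.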

With `Cc1cc(C#N)cc(C)c1Oc1ccnc(SCC(=O)Nc2cccc([N+](=O)[O-])c2)n1` as the molecule, how does the selectivity ratio read?
The selectivity ratio was over 7.

With `Cc1cc(C#N)cc(C)c1Oc1ccnc(SCC(=O)Nc2ccc(Cl)cc2)n1` as the molecule, how does the selectivity ratio read?
Its selectivity ratio is over 75.

With `Cc1cc(C#N)cc(C)c1Oc1ccnc(SCC(=O)Nc2ccc(O)cc2)n1` as the molecule, how does the selectivity ratio read?
Its selectivity ratio is 9.

With `Cc1cc(C#N)cc(C)c1Oc1ccnc(SCC(=O)Nc2ccc(C#N)cc2)n1` as the molecule, how does the selectivity ratio read?
The selectivity ratio was over 70.

For `Cc1cc(C#N)cc(C)c1Oc1ccnc(SCC(=O)Nc2cc(Cl)cc(Cl)c2)n1`, which selectivity ratio is on record?
The selectivity ratio was over 3.7.

Which selectivity ratio does the source give for `Cc1ccccc1NC(=O)CSc1nccc(Oc2c(C)cc(C#N)cc2C)n1` here?
Its selectivity ratio is over 52.

With `Cc1cc(C#N)cc(C)c1Oc1ccnc(SCC(=O)Nc2ccc(Cl)cc2Cl)n1` as the molecule, how does the selectivity ratio read?
The selectivity ratio was over 227.

For `Cc1cc(C#N)cc(C)c1Oc1ccnc(SCC(=O)Nc2cccc(Cl)c2)n1`, which selectivity ratio is on record?
The selectivity ratio was over 37.

With `Cc1cc(C#N)cc(C)c1Oc1ccnc(SCC(=O)Nc2ccc(Br)cc2)n1` as the molecule, how does the selectivity ratio read?
The selectivity ratio was 17.

For `Cc1cc(C#N)cc(C)c1Oc1nc(Nc2ccc(C#N)cc2)nc(N)c1Br` [ETRAVIRINE], which selectivity ratio is on record?
The selectivity ratio was over 1120.

Which selectivity ratio does the source give for `COc1ccc(NC(=O)CSc2nccc(Oc3c(C)cc(C#N)cc3C)n2)cc1` here?
The selectivity ratio was at least 9.

system: Human immunodeficiency virus 1; assay: Antiviral activity against HIV1 3B infected in human MT4 cells assessed as inhibition of virus-induced cytopathicity incubated for 4 days by MTT method; assay type: functional, organism-based; settings: Human immunodeficiency virus 1, 3B, MT4, 96 h
How it was run: (§1)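 Virus stocks titrated in MT-4 cells as CCID50. MT-4 cells at 1 × 10^5 cells/mL infected at MOI 0.02 (HIV-1 IIIB or HIV-2 ROD), then plated immediately over serial compound dilutions (DMSO stocks, 50 mM or higher). After 4 days at 37 °C, viable cells counted by MTT. EC50 from means of at least three separate experiments.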

For `Cc1cc(C#N)cc(C)c1Oc1ccnc(SCC(=O)Nc2cccc([N+](=O)[O-])c2)n1`, which EC50 is on record?
Its EC50 is 41 µM.

With `Cc1cc(C#N)cc(C)c1Oc1ccnc(SCC(=O)Nc2ccc(Cl)cc2)n1` as the molecule, how does the EC50 read?
Its EC50 is 3.9 µM.

With `Cc1cc(C#N)cc(C)c1Oc1ccnc(SCC(=O)Nc2ccc(O)cc2)n1` as the molecule, how does the EC50 read?
Its EC50 is 8.3 µM.

With `Cc1cc(C#N)cc(C)c1Oc1ccnc(SCC(=O)Nc2ccc(C#N)cc2)n1` as the molecule, how does the EC50 read?
The EC50 was 4.3 µM.

Which EC50 does the source give for `Cc1cc(C#N)cc(C)c1Oc1ccnc(SCC(=O)Nc2cc(Cl)cc(Cl)c2)n1` here?
Its EC50 is 10.8 µM.

For `Cc1ccccc1NC(=O)CSc1nccc(Oc2c(C)cc(C#N)cc2C)n1`, which EC50 is on record?
Its EC50 is 5.9 µM.

With `Cc1cc(C#N)cc(C)c1Oc1ccnc(SCC(=O)Nc2ccc(Cl)cc2Cl)n1` as the molecule, how does the EC50 read?
The EC50 was 1.2 µM.

For `Cc1cc(C#N)cc(C)c1Oc1ccnc(SCC(=O)Nc2cccc(Cl)c2)n1`, which EC50 is on record?
Its EC50 is 8 µM.

With `Cc1cc(C#N)cc(C)c1Oc1ccnc(SCC(=O)Nc2ccc(Br)cc2)n1` as the molecule, how does the EC50 read?
The EC50 was 1.4 µM.

With `COc1ccc(NC(=O)CSc2nccc(Oc3c(C)cc(C#N)cc3C)n2)cc1` as the molecule, how does the EC50 read?
The EC50 was 7.3 µM.

system: Human immunodeficiency virus 2; assay: Antiviral activity against HIV2 ROD infected in human MT4 cells assessed as inhibition of virus-induced cytopathicity incubated for 4 days by MTT method; assay type: functional, organism-based; settings: Human immunodeficiency virus 2, ISOLATE ROD, MT4, 96 h; how it was run: as §1

For `Cc1cc(C#N)cc(C)c1Oc1ccnc(SCC(=O)Nc2cccc([N+](=O)[O-])c2)n1`, which EC50 is on record?
The EC50 was over 287 µM.

With `Cc1cc(C#N)cc(C)c1Oc1ccnc(SCC(=O)Nc2ccc(Cl)cc2)n1` as the molecule, how does the EC50 read?
The EC50 was over 294 µM.

Which EC50 does the source give for `Cc1cc(C#N)cc(C)c1Oc1ccnc(SCC(=O)Nc2ccc(O)cc2)n1` here?
Its EC50 is over 71 µM.

For `Cc1cc(C#N)cc(C)c1Oc1ccnc(SCC(=O)Nc2ccc(C#N)cc2)n1`, which EC50 is on record?
Its EC50 is over 301 µM.

With `Cc1cc(C#N)cc(C)c1Oc1ccnc(SCC(=O)Nc2cc(Cl)cc(Cl)c2)n1` as the molecule, how does the EC50 read?
Its EC50 is over 41 µM.

Which EC50 does the source give for `Cc1ccccc1NC(=O)CSc1nccc(Oc2c(C)cc(C#N)cc2C)n1` here?
Its EC50 is over 309 µM.

With `Cc1cc(C#N)cc(C)c1Oc1ccnc(SCC(=O)Nc2ccc(Cl)cc2Cl)n1` as the molecule, how does the EC50 read?
The EC50 was over 272 µM.

Which EC50 does the source give for `Cc1cc(C#N)cc(C)c1Oc1ccnc(SCC(=O)Nc2cccc(Cl)c2)n1` here?
Its EC50 is over 294 µM.

Which EC50 does the source give for `Cc1cc(C#N)cc(C)c1Oc1ccnc(SCC(=O)Nc2ccc(Br)cc2)n1` here?
Its EC50 is over 24 µM.

Which EC50 does the source give for `COc1ccc(NC(=O)CSc2nccc(Oc3c(C)cc(C#N)cc3C)n2)cc1` here?
The EC50 was over 69 µM.

system: not listed separately; assay: Cytotoxicity against human MT4 cells assessed as reduction in cell viability incubated for 4 days MTT method; assay type: cell-based; settings: not given
How it was run: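 Uninfected MT-4 cells at 1 × 10^5 cells/mL exposed to serial compound dilutions (DMSO stocks, 50 mM or higher) in parallel with the antiviral test. Viability read by MTT after 4 days at 37 °C. CC50 is the concentration lowering viability by 50%. Values are means of at least three experiments.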

Which CC50 at 96 h does the source give for `Cc1cc(C#N)cc(C)c1Oc1ccnc(SCC(=O)Nc2cccc([N+](=O)[O-])c2)n1` here?
The CC50 at 96 h was over 287 µM.

For `Cc1cc(C#N)cc(C)c1Oc1ccnc(SCC(=O)Nc2ccc(Cl)cc2)n1`, which CC50 at 96 h is on record?
The CC50 at 96 h was over 294 µM.

For `Cc1cc(C#N)cc(C)c1Oc1ccnc(SCC(=O)Nc2ccc(O)cc2)n1`, which CC50 at 96 h is on record?
The CC50 at 96 h was 71 µM.

Which CC50 at 96 h does the source give for `Cc1cc(C#N)cc(C)c1Oc1ccnc(SCC(=O)Nc2ccc(C#N)cc2)n1` here?
Its CC50 at 96 h is over 301 µM.

Which CC50 at 96 h does the source give for `Cc1cc(C#N)cc(C)c1Oc1ccnc(SCC(=O)Nc2cc(Cl)cc(Cl)c2)n1` here?
Its CC50 at 96 h is at least 41 µM.

For `Cc1ccccc1NC(=O)CSc1nccc(Oc2c(C)cc(C#N)cc2C)n1`, which CC50 at 96 h is on record?
Its CC50 at 96 h is over 309 µM.

With `Cc1cc(C#N)cc(C)c1Oc1ccnc(SCC(=O)Nc2ccc(Cl)cc2Cl)n1` as the molecule, how does the CC50 at 96 h read?
Its CC50 at 96 h is over 272 µM.

With `Cc1cc(C#N)cc(C)c1Oc1ccnc(SCC(=O)Nc2cccc(Cl)c2)n1` as the molecule, how does the CC50 at 96 h read?
Its CC50 at 96 h is over 294 µM.

With `Cc1cc(C#N)cc(C)c1Oc1ccnc(SCC(=O)Nc2ccc(Br)cc2)n1` as the molecule, how does the CC50 at 96 h read?
The CC50 at 96 h was 24 µM.

With `Cc1cc(C#N)cc(C)c1Oc1nc(Nc2ccc(C#N)cc2)nc(N)c1Br` [ETRAVIRINE] as the molecule, how does the CC50 at 96 h read?
Its CC50 at 96 h is over 4.6 µM.

With `COc1ccc(NC(=O)CSc2nccc(Oc3c(C)cc(C#N)cc3C)n2)cc1` as the molecule, how does the CC50 at 96 h read?
Its CC50 at 96 h is at least 69 µM.

system: Human immunodeficiency virus 1; assay: Antiviral activity against HIV1 3B infected in human MT4 cells […] at 0.19 uM added 3 to 5 hrs post infection and measured 31 hrs post infection by p24 enzyme-linked immunosorbent assay; assay type: functional, organism-based; settings: not given
How it was run: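 MT-4 cells infected with WT HIV-1 at m.o.i. 0.5; after 1 h adsorption, seeded at 45,000 cells/well, 37°C. Compounds added at 0, 1, 2, 3, 4, 5, 6, 7, 8, 9, 24 or 25 h post-infection. Reference agents at fixed levels (ETV 0.19 µM); hybrids at 100-fold their MT-4/MTT EC50. Virus production measured by p24 ELISA at 31 h post-infection.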

With `Cc1cc(C#N)cc(C)c1Oc1nc(Nc2ccc(C#N)cc2)nc(N)c1Br` [ETRAVIRINE] as the molecule, how does the inhibition read?
Its inhibition is “Active”.

system: Human immunodeficiency virus 1; assay: Antiviral activity against HIV1 RES056 expressing reverse transcriptase K103N + Y181C mutant infected in human MT4 cells assessed as inhibition of virus-induced cytopathicity incubated for 4 days by MTT method; assay type: functional, organism-based; settings: Human immunodeficiency virus 1, RES056, MT4, 96 h
How it was run: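 Serial compound dilutions in MT-4 cells (1 × 10^5 cells/mL) infected at MOI 0.02 with K103N+Y181C double-mutant HIV-1. Cells added to compound right after infection and incubated 4 days at 37 °C. Viable cells counted by MTT and EC50 derived. Cytotoxicity run in parallel on uninfected cells. Values are the mean of at least three experiments.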

For `Cc1cc(C#N)cc(C)c1Oc1ccnc(SCC(=O)Nc2cccc([N+](=O)[O-])c2)n1`, which EC50 is on record?
The EC50 was over 287 µM.

Which EC50 does the source give for `Cc1cc(C#N)cc(C)c1Oc1ccnc(SCC(=O)Nc2ccc(Cl)cc2)n1` here?
Its EC50 is over 294 µM.

For `Cc1cc(C#N)cc(C)c1Oc1ccnc(SCC(=O)Nc2ccc(O)cc2)n1`, which EC50 is on record?
The EC50 was over 71 µM.

For `Cc1cc(C#N)cc(C)c1Oc1ccnc(SCC(=O)Nc2ccc(C#N)cc2)n1`, which EC50 is on record?
The EC50 was over 301 µM.

For `Cc1cc(C#N)cc(C)c1Oc1ccnc(SCC(=O)Nc2cc(Cl)cc(Cl)c2)n1`, which EC50 is on record?
The EC50 was over 41 µM.

With `Cc1ccccc1NC(=O)CSc1nccc(Oc2c(C)cc(C#N)cc2C)n1` as the molecule, how does the EC50 read?
The EC50 was over 309 µM.

For `Cc1cc(C#N)cc(C)c1Oc1ccnc(SCC(=O)Nc2ccc(Cl)cc2Cl)n1`, which EC50 is on record?
Its EC50 is over 272 µM.

With `Cc1cc(C#N)cc(C)c1Oc1ccnc(SCC(=O)Nc2cccc(Cl)c2)n1` as the molecule, how does the EC50 read?
The EC50 was over 294 µM.

For `Cc1cc(C#N)cc(C)c1Oc1ccnc(SCC(=O)Nc2ccc(Br)cc2)n1`, which EC50 is on record?
The EC50 was over 24 µM.

With `COc1ccc(NC(=O)CSc2nccc(Oc3c(C)cc(C#N)cc3C)n2)cc1` as the molecule, how does the EC50 read?
Its EC50 is over 69 µM.
